Measured values as given in ChEMBL document CHEMBL4014288, “Targeted Antibiotic Delivery: Selective Siderophore Conjugation with Daptomycin Confers Potent Activity against Multidrug Resistant Acinetobacter baumannii Both in Vitro and in Vivo” (J Med Chem, 2017).
Values after ≈ are worked out from the molar mass of the structure shown. Active and inactive are the calls of the source. The rule behind the calls is not given here.

Legend:
[1] = test system: Mus musculus; test: Toxicity in ICR mouse at 250 mg/kg, iv after 21 to 22 days; format: organism-based; conditions: in vivo
[2] = test system: Acinetobacter baumannii; test: Antibacterial activity against Acinetobacter baumannii ATCC 17961 after 18 hrs by broth microdilution method; format: functional; conditions: ATCC 17961, 18 h
[3] = test system: Acinetobacter baumannii; test: Antibacterial activity against Acinetobacter baumannii ARC 3486 after 18 hrs by broth microdilution method; format: functional; conditions: ARC 3486, 18 h
[4] = test system: Pseudomonas aeruginosa; test: Antibacterial activity against Pseudomonas aeruginosa PAO1 after 18 hrs by broth microdilution method; format: functional; conditions: PAO1, 18 h
[5] = test system: Burkholderia multivorans; test: Antibacterial activity against Burkholderia multivorans AU0100 after 18 hrs by broth microdilution method; format: functional; conditions: AU0100, 18 h
[6] = test system: Staphylococcus aureus; test: Antibacterial activity against Staphylococcus aureus SG511 after 18 hrs by broth microdilution method; format: functional; conditions: SG511, 18 h
[7] = test system: Staphylococcus aureus; test: Antibacterial activity against Staphylococcus aureus ATCC 11632 after 18 hrs by broth microdilution method; format: functional; conditions: ATCC 11632, 18 h
[8] = test system: Escherichia coli; test: Antibacterial activity against Escherichia coli DCO after 18 hrs by broth microdilution method; format: functional
[9] = test system: Acinetobacter baumannii; test: Antibacterial activity against Acinetobacter baumannii ATCC BAA 1710 after 18 hrs by broth microdilution method; format: functional; conditions: ATCC BAA 1710, 18 h
[10] = test system: Acinetobacter baumannii; test: Antibacterial activity against Acinetobacter baumannii ATCC BAA 1793 after 18 hrs by broth microdilution method; format: functional; conditions: ATCC BAA 1793, 18 h
[11] = test system: Acinetobacter baumannii; test: Antibacterial activity against Acinetobacter baumannii ATCC BAA 1800 after 18 hrs by broth microdilution method; format: functional; conditions: ATCC BAA 1800, 18 h
[12] = test system: Acinetobacter baumannii; test: Antibacterial activity against Acinetobacter baumannii ARC 3484 after 18 hrs by broth microdilution method; format: functional; conditions: ARC 3484, 18 h
[13] = test system: Acinetobacter baumannii; test: Antibacterial activity against Acinetobacter baumannii ARC 5079 after 18 hrs by broth microdilution method; format: functional; conditions: ARC 5079, 18 h
[14] = test system: Acinetobacter baumannii; test: Antibacterial activity against Acinetobacter baumannii ARC 5081 after 18 hrs by broth microdilution method; format: functional; conditions: ARC 5081, 18 h
[15] = test system: Acinetobacter baumannii; test: Antibacterial activity against Acinetobacter baumannii ATCC 19606 after 18 hrs by broth microdilution method; format: functional; conditions: ATCC 19606, 18 h
[16] = test system: Acinetobacter baumannii; test: Antibacterial activity against Acinetobacter baumannii ATCC BAA 1797 after 18 hrs by broth microdilution method; format: functional; conditions: ATCC BAA 1797, 18 h
[17] = test system: Acinetobacter baumannii; test: Antibacterial activity against Acinetobacter baumannii ATCC 17961 infected in ICR mouse assessed as mouse survival rate at 25 mg/kg, iv administered at 30 mins and 24.5 hrs post infection measured 7 days post infection relative to vehicle-treated control; format: functional; conditions: ATCC 17961, iv
How it was run: (§1)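 Sepsis model in 6- to 8-week-old female ICR mice infected intraperitoneally with A. baumannii ATCC 17961. Treatment given intravenously at 30 min and again at 24.5 h after infection, at 25, 10 or 5 mg/kg. Saline vehicle group as control. Five mice per dose group and six in the vehicle group. Read-out was survival.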

[18] = test system: Acinetobacter baumannii; test: Antibacterial activity against Acinetobacter baumannii ATCC 17961 infected in ICR mouse assessed as mouse survival rate at 10 mg/kg, iv administered at 30 mins and 24.5 hrs post infection measured 7 days post infection relative to vehicle-treated control; format: functional; conditions: ATCC 17961, iv; how it was run: as §1
[19] = test system: Acinetobacter baumannii; test: Antibacterial activity against Acinetobacter baumannii ATCC 17961 infected in ICR mouse assessed as mouse survival rate at 5 mg/kg, iv administered at 30 mins and 24.5 hrs post infection measured 7 days post infection relative to vehicle-treated control; format: functional; conditions: ATCC 17961, iv; how it was run: as §1
[20] = Binding affinity to ferric ion
[21] = Binding affinity to ferric ion at 5 mg after 18 hrs by LC-MS analysis
How it was run: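 Ferric complex made by adding Fe(acac)3 (1.1 mg) in MeOH (1 mL) to conjugate (5.0 mg) in MeOH (1 mL). Analysed by LC on a C18 column (2.2 μm particles) at 40 °C, with a water/acetonitrile mobile phase. UV-vis diode-array detection over 190−400 nm, plus MS.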

[22] = test system: Acinetobacter baumannii; test: Antibacterial activity against Acinetobacter baumannii ATCC 17961 infected in ICR mouse assessed as mouse survival rate at 50 mg/kg, iv administered at 30 mins and 24.5 hrs post infection measured 7 days post infection; format: functional, organism-based
How it was run: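 Female ICR mice, 6 to 8 weeks old, infected intraperitoneally with A. baumannii ATCC 17961 (sepsis model). Treatments were given intravenously at 30 min and 24.5 h after infection, with saline as vehicle. Survival was scored as the fraction of mice alive per group (3 to 6 mice per group).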

Row | Compound | MIC [2] [µM] | MIC [3] [µM] | MIC [4] [µM] | MIC [5] [µM] | MIC [6] [µM] | MIC [7] [µM] | MIC [8] [µM] | MIC [9] [µM] | MIC [10] [µM] | MIC [11] [µM] | MIC [12] [µM] | MIC [13] [µM] | MIC [14] [µM] | MIC [15] [µM] | MIC [16] [µM] | other results
1 | CCCCCCCCCC(=O)N[C@@H](Cc1c[nH]c2ccccc12)C(=O)N[C@H](CC(N)=O)C(=O)N[C@@H](CC(=O)O)C(=O)N[C@@H]1C(=O)NCC(=O)N[C@@H](CCCNC(=O)CCCC(=O)N(O)CCCCCNC(=O)CCC(=O)N(CCCCNC(=O)c2cccc(O)c2O)CCCNC(=O)c2cccc(O)c2O)C(=O)N[C@@H](CC(=O)O)C(=O)N[C@H](C)C(=O)N[C@@H](CC(=O)O)C(=O)NCC(=O)N[C@H](CO)C(=O)N[C@@H]([C@@H](C)CC(=O)O)C(=O)N[C@@H](CC(=O)c2ccccc2N)C(=O)O[C@@H]1C [listing 1 of 2 here] |  |  |  |  |  |  |  |  |  |  |  |  |  |  |  | Activity [1]: Non-Toxic
2 | CCCCCCCCCC(=O)N[C@@H](Cc1c[nH]c2ccccc12)C(=O)N[C@H](CC(N)=O)C(=O)N[C@@H](CC(=O)O)C(=O)N[C@@H]1C(=O)NCC(=O)N[C@@H](CCCNC(=O)CCCC(=O)N(O)CCCCCNC(=O)CCC(=O)N(CCCCNC(=O)c2cccc(O)c2O)CCCNC(=O)c2cccc(O)c2O)C(=O)N[C@@H](CC(=O)O)C(=O)N[C@H](C)C(=O)N[C@@H](CC(=O)O)C(=O)NCC(=O)N[C@H](CO)C(=O)N[C@@H]([C@@H](C)CC(=O)O)C(=O)N[C@@H](CC(=O)c2ccccc2N)C(=O)O[C@@H]1C [listing 2 of 2 here] | 0.4 (≈ 0.934 µg/mL) | 0.4 (≈ 0.934 µg/mL) | > 100 | > 100 | 6 (≈ 14 µg/mL) | 12.5 (≈ 29.2 µg/mL) | > 100 | 0.8 (≈ 1.87 µg/mL) | 0.8 (≈ 1.87 µg/mL) | 0.8 (≈ 1.87 µg/mL) | 0.4 (≈ 0.934 µg/mL) | 0.8 (≈ 1.87 µg/mL) | 0.4 (≈ 0.934 µg/mL) | 0.8 (≈ 1.87 µg/mL) | 0.8 (≈ 1.87 µg/mL) | survival at 25 mg/kg [17]: 80%; survival at 10 mg/kg [18]: 80%; survival at 5 mg/kg [19]: 20%
3 | CCCCCCCCCC(=O)N[C@@H](Cc1c[nH]c2ccccc12)C(=O)N[C@@H](CC(N)=O)C(=O)N[C@@H](CC(=O)O)C(=O)N[C@@H]1C(=O)NCC(=O)N[C@@H](CCCNC(=O)CCCC(=O)N(CCCCCNC(=O)CCC(=O)N(CCCCNC(=O)c2cccc(OCc3ccccc3)c2OCc2ccccc2)CCCNC(=O)c2cccc(OCc3ccccc3)c2OCc2ccccc2)OCc2ccccc2)C(=O)N[C@@H](CC(=O)O)C(=O)N[C@H](C)C(=O)N[C@@H](CC(=O)O)C(=O)NCC(=O)N[C@H](CO)C(=O)N[C@@H]([C@@H](C)CC(=O)O)C(=O)N[C@@H](CC(=O)c2ccccc2N)C(=O)O[C@@H]1C | > 50 | > 50 |  |  |  |  |  | > 50 | > 50 | > 50 | > 50 | > 50 | > 50 | > 50 | > 50 | Activity [20]: inactive
4 | CCCCCCCCCC(=O)N[C@@H](Cc1c[nH]c2ccccc12)C(=O)N[C@@H](CC(N)=O)C(=O)N[C@@H](CC(=O)O)C(=O)N[C@@H]1C(=O)NCC(=O)N[C@@H](CCCNC(=O)CCCC(=O)N(O)CCCCCNC(=O)CCC(=O)N(CCCCNC(=O)c2cccc(O)c2O)CCCNC(=O)c2cccc(O)c2O)C(=O)N[C@@H](CC(=O)O)C(=O)N[C@H](C)C(=O)N[C@@H](CC(=O)O)C(=O)NCC(=O)N[C@H](CO)C(=O)N[C@@H]([C@@H](C)CC(=O)O)C(=O)N[C@@H](CC(=O)c2ccccc2N)C(=O)O[C@@H]1C |  |  |  |  |  |  |  |  |  |  |  |  |  |  |  | Activity [21]: Active
5 | NCC[C@H](O)C(=O)N[C@@H]1C[C@H](N)[C@@H](O[C@H]2O[C@H](CN)[C@@H](O)[C@H](O)[C@H]2O)[C@H](O)[C@H]1O[C@H]1O[C@H](CO)[C@@H](O)[C@H](N)[C@H]1O [AMIKACIN] | 1.7 (≈ 0.996 µg/mL) | > 50 |  |  |  |  |  | > 50 | > 50 | > 50 | > 27 | > 50 | > 50 | 3.4 (≈ 1.99 µg/mL) | 27 (≈ 15.8 µg/mL) | 
6 | O=C(O)c1cn(C2CC2)c2cc(N3CCNCC3)c(F)cc2c1=O [CIPROFLOXACIN] | 0.2 (≈ 0.0663 µg/mL) | > 25 | 0.5 (≈ 0.166 µg/mL) | > 25 | 0.5 (≈ 0.166 µg/mL) | 0.5 (≈ 0.166 µg/mL) | 0.5 (≈ 0.166 µg/mL) | > 25 | > 25 | > 25 | > 25 | > 25 | > 25 | 0.8 (≈ 0.265 µg/mL) | > 25 | 
7 | CCCCCCCCCC(=O)N[C@@H](Cc1c[nH]c2ccccc12)C(=O)N[C@@H](CC(N)=O)C(=O)N[C@@H](CC(=O)O)C(=O)N[C@@H]1C(=O)NCC(=O)N[C@@H](CCCN)C(=O)N[C@@H](CC(=O)O)C(=O)N[C@H](C)C(=O)N[C@@H](CC(=O)O)C(=O)NCC(=O)N[C@H](CO)C(=O)N[C@@H]([C@H](C)CC(=O)O)C(=O)N[C@@H](CC(=O)c2ccccc2N)C(=O)O[C@@H]1C [DAPTOMYCIN] | > 100 | > 100 | > 100 | > 100 | 0.05 (≈ 0.081 µg/mL) | 0.4 (≈ 0.648 µg/mL) | > 100 | > 100 | > 100 | > 100 | > 100 | > 100 | > 100 |  | > 100 | Activity [22]: inactive
